Data from ChEMBL document CHEMBL3627606, “Development of Novel, CNS Penetrant Positive Allosteric Modulators for the Metabotropic Glutamate Receptor Subtype 1 (mGlu1), Based on an N-(3-Chloro-4-(1,3-dioxoisoindolin-2-yl)phenyl)-3-methylfuran-2-carboxamide Scaffold, That Potentiate Wild Type and Mutant mGlu1 Receptors Found in …” (J Med Chem, 2015).

Columns and labels:
Brain = assay: Drug concentration in C57BL/6 mouse brain at 100 mg/kg, ip administered as single dose; type: ADME, organism-based; settings: in vivo, read-out: Drug uptake
[1] = Plasma concentration in Sprague-Dawley rat at 0.2 mg/kg, iv after 0.25 hrs by LC-MS/MS analysis
[2] = target: Metabotropic glutamate receptor 1 (Rattus norvegicus) (UniProt P23385); assay: Positive allosteric modulation of rat mGlu1 receptor assessed as potentiation of glutamate-induced calcium mobiliztion by cell based assay relative to glutamate; type: functional
In short: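 Rat mGlu1 WT calcium mobilization concentration-response curves. EC50 and % Glu Max were derived from the curves.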

Cytochrome P450 3A4 = Cytochrome P450 3A4 (Homo sapiens, UniProt P08684); assay: Inhibition of CYP3A4 in human liver microsomes by LC-MS/MS analysis; type: ADME
[3] = target: T1, Metabotropic glutamate receptor 4 (Homo sapiens, UniProt Q14833); assay: Positive allosteric modulation of human mGlu4 receptor assessed as potentiation of glutamate-induced calcium mobiliztion by cell based assay; type: functional; settings: read-out: EC50
[4] = target: Metabotropic glutamate receptor 1 (Homo sapiens, UniProt Q13255); assay: Agonist activity at human mGlu1 receptor in HEK293 cells assessed as calcium mobilization at 10 uM by Fluo-4AM dye based fluorescence analysis; type: functional, cell-based
Plasma = assay: Fraction unbound in rat plasma; type: ADME, cell-free
[5] = Mean residence time in Sprague-Dawley rat at 0.2 mg/kg, iv by LC-MS/MS analysis; settings: in vivo
[6] = test system: Metabotropic glutamate receptor 1 (Homo sapiens), Q13255 [A683E]; assay: Agonist activity at human mGlu1 A683E mutant receptor expressed in HEK293 cells assessed as calcium mobilization at > 1 uM uM by Fluo-4AM dye based fluorescence analysis; type: functional, cell-based
[7] = target: Metabotropic glutamate receptor 5 (Homo sapiens) (UniProt P41594); assay: Positive allosteric modulation of mGlu5 receptor (unknown origin) assessed as potentiation of glutamate-induced response by cell-based assay
In short: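 Selectivity counterscreen at the other mGlu subtypes using the standard fold-shift paradigm. Compound was tested at 10 μM against the glutamate concentration-response curve, and the shift of that curve was read.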

[8] = target: T1, Metabotropic glutamate receptor 4; assay: Positive allosteric modulation of human mGlu4 receptor assessed as potentiation of glutamate-induced calcium mobiliztion by cell based assay relative to PHCCC

T1 sequence (Q14833 whole entry): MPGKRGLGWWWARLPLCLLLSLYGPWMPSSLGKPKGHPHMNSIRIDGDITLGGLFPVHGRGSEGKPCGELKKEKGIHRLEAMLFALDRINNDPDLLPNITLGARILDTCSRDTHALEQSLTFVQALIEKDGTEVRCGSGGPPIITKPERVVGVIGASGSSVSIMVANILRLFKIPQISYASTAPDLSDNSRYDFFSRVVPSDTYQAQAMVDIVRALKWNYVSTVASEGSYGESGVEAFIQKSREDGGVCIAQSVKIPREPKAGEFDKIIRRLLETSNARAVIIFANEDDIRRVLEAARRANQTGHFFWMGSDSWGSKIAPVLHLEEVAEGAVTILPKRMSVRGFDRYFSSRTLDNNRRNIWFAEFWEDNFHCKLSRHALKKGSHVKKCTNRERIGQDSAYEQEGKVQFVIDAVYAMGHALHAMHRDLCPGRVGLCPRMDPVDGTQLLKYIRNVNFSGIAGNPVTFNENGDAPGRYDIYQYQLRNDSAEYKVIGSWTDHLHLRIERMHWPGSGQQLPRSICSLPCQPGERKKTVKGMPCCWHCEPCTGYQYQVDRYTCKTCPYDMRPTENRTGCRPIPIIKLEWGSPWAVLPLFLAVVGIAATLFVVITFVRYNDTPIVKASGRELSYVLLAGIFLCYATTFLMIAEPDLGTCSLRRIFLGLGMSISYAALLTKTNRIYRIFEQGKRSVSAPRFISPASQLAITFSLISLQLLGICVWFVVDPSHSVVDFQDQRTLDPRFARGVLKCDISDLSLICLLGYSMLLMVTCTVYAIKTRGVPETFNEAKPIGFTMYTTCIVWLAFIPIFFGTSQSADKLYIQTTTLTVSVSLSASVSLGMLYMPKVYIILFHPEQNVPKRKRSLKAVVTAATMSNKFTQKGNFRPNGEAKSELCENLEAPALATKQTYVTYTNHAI
Metabotropic glutamate receptor 1, sequence (Q13255 19-1194 limits assumed): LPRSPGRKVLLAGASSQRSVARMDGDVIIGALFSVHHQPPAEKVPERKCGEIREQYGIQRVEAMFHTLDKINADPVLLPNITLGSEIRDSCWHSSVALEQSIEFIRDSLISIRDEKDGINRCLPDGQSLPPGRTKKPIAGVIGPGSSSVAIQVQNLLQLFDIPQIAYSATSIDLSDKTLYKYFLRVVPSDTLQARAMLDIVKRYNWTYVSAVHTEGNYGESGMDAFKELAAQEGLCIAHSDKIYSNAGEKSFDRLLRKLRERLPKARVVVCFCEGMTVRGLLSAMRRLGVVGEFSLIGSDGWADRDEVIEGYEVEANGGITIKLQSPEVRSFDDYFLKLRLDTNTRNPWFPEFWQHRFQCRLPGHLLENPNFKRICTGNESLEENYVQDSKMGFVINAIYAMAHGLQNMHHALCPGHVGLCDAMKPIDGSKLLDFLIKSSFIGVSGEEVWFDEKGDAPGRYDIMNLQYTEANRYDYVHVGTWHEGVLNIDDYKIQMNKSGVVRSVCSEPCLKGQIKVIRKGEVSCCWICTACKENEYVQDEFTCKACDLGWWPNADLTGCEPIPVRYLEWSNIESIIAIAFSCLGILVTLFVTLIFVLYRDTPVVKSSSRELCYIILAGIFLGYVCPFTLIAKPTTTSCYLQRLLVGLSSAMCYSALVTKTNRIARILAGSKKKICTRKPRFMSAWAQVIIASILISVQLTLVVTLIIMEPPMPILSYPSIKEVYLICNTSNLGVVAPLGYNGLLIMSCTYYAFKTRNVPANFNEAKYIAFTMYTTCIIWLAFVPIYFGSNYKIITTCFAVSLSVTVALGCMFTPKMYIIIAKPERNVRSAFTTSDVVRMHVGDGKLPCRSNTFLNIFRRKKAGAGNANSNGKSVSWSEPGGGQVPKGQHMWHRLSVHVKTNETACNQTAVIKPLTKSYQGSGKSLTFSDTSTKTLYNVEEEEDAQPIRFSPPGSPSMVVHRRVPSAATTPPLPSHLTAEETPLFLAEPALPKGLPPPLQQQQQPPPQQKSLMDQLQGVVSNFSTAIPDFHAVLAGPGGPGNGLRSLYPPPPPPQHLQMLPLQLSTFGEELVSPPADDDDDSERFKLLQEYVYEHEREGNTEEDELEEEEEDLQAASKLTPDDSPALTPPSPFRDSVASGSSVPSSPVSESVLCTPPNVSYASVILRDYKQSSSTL
Metabotropic glutamate receptor 5 (Homo sapiens), sequence (P41594 21-1212 limits assumed): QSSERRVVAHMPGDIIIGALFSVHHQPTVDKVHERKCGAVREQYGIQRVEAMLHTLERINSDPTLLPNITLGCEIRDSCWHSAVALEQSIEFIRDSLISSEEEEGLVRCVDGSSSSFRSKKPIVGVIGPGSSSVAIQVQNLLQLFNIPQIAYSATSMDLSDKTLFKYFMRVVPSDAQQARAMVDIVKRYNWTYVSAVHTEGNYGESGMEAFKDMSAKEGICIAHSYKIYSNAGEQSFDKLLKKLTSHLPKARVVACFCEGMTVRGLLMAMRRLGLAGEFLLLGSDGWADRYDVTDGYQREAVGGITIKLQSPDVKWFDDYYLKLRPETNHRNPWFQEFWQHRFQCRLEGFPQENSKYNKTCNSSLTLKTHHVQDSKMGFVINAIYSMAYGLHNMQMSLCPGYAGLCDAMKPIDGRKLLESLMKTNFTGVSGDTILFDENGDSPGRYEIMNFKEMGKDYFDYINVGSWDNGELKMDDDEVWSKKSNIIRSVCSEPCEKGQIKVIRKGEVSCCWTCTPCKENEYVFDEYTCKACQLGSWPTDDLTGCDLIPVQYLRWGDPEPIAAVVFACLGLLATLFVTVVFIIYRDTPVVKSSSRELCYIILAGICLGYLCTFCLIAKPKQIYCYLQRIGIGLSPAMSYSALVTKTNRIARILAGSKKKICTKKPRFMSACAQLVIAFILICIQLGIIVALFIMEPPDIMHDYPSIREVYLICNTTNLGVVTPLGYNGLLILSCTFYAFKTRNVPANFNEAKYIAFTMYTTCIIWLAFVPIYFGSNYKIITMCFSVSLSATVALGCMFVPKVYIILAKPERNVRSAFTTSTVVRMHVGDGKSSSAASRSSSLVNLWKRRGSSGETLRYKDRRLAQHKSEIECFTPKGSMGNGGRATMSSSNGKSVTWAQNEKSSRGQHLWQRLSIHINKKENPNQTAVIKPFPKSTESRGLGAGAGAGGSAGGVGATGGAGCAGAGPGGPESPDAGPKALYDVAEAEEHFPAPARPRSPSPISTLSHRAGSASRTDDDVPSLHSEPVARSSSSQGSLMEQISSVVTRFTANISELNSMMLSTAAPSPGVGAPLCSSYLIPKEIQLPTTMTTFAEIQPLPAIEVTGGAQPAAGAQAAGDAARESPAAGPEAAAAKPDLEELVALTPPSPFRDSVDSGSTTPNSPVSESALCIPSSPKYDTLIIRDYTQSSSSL
Cytochrome P450 3A4, sequence (P08684 whole entry): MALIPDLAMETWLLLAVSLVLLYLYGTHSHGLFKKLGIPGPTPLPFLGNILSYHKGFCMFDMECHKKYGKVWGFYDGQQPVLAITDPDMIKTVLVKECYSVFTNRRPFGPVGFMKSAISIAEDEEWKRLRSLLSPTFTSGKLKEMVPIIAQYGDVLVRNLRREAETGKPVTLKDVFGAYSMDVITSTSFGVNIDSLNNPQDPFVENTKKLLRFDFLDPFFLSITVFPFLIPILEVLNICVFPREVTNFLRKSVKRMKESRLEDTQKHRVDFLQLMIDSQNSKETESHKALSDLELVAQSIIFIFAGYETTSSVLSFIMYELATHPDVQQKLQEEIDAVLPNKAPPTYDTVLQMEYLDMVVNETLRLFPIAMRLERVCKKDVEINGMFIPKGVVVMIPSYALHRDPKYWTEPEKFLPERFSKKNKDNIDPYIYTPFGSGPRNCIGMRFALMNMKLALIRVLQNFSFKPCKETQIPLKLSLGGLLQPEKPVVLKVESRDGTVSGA
Metabotropic glutamate receptor 1 (Rattus norvegicus), sequence (P23385 19-1199 limits assumed): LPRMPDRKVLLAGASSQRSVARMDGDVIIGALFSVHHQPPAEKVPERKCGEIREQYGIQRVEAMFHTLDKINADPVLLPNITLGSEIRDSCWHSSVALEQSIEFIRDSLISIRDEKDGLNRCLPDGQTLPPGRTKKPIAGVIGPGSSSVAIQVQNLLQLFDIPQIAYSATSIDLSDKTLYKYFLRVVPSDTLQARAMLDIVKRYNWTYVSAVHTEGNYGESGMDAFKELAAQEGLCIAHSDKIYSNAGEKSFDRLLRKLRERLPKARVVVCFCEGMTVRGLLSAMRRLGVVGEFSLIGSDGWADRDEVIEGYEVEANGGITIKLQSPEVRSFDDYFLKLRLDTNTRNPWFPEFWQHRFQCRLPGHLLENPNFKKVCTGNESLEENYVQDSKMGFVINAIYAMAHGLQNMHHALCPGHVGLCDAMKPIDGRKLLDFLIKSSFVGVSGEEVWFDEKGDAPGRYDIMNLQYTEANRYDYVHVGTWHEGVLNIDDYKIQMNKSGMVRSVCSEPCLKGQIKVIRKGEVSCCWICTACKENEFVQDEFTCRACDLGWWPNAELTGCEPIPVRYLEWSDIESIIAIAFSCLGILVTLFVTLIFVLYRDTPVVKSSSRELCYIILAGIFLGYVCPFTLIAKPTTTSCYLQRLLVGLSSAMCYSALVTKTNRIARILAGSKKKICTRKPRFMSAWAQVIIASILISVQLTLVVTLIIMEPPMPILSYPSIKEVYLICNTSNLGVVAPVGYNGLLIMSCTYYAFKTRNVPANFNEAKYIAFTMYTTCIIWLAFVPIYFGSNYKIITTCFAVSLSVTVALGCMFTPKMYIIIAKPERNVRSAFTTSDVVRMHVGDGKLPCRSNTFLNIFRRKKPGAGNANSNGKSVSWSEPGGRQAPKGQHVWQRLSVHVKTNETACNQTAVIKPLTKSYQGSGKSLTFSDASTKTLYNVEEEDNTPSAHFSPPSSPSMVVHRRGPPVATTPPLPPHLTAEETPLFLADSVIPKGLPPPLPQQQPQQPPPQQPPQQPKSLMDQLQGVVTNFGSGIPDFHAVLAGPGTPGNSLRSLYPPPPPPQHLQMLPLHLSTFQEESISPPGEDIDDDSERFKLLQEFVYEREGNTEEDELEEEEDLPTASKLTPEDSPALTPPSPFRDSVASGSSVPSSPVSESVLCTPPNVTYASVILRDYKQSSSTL

- concentration (Brain): 9.2 µM
- concentration at 0.25 h [1]: 200 ng/mL
- %max [2]: 103%
- IC50 (Cytochrome P450 3A4): > 30000 nM
- EC50 [3]: 1110 nM
- Activity [4]: 35%
- Fu (Plasma): 0.03
- MRT [5]: 1.07 h
- Activity [6]: 40%
- fold change (FC) [7]: 2.7
- %max [8]: 122%
Structure (SMILES): Cc1ccoc1C(=O)Nc1ccc(N2C(=O)c3cccc(F)c3C2=O)c(Cl)c1
